According to ChEMBL document CHEMBL3352304, “Synthesis and evaluation of 3-salicyloylpyridine derivatives as cytotoxic mitochondrial apoptosis inducers” (Bioorg Med Chem Lett, 2014):
Calls of active or inactive are those of the source. The rule behind the calls is not given here.

Experiments:
MCF7 = assay: Cytotoxicity against human MCF7 cells after 48 hrs by SRB assay; format: functional, cell-based; conditions: MCF7, 48 h
[1] = Cytotoxicity against human IMR32 cells after 48 hrs by SRB assay; format: functional, cell-based; conditions: IMR-32, 48 h
[2] = Cytotoxicity against human PC3 cells after 48 hrs by SRB assay; format: functional, cell-based; conditions: PC-3, 48 h
HeLa = assay: Cytotoxicity against human HeLa cells after 48 hrs by SRB assay; format: functional, cell-based
[3] = Cytotoxicity against human Hep cells after 48 hrs by SRB assay; format: functional, cell-based
PC-3 [4] = assay: Induction of apoptotic morphological changes in human PC3 cells assessed as spherical cell shape changes at cytotoxic IC50 level incubated for 12 hrs by DAPI staining based confocal laser microscopy; format: functional
Summary of the method: (§1)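 PC-3 cells (1 × 10⁶) in 1 ml medium in 24-well plates grown to confluence 24 h at 37 °C, 5% CO₂, then exposed to test compound at its IC₅₀ for 12 h; camptothecin 2 µM as positive control. Medium replaced with serum-free medium, cells stained with DAPI (10 mM) 1 h at 37 °C and imaged by laser scanning confocal fluorescence microscopy against untreated control.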

PC-3 [5] = assay: Induction of apoptotic morphological changes in human PC3 cells assessed as plasma membrane blebbing at cytotoxic IC50 level incubated for 12 hrs by DAPI staining based confocal laser microscopy; format: functional, cell-based; summary of the method: as §1
PC-3 [6] = assay: Induction of apoptotic morphological changes in human PC3 cells assessed as increase in apoptotic bodies at cytotoxic IC50 level incubated for 12 hrs by DAPI staining based confocal laser microscopy; format: functional, cell-based; summary of the method: as §1
PC-3 [7] = assay: Induction of apoptotic morphological changes in human PC3 cells assessed as plasma membrane blebbing at cytotoxic IC50 level incubated for 12 hrs by scanning electron microscopy; format: functional, cell-based
Summary of the method: (§2)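 PC-3 cells incubated with test compound at its IC₅₀ for 12 h, with 2 µM camptothecin as positive control and untreated cells as control; cell surface morphology examined by scanning electron microscopy.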

PC-3 [8] = assay: Induction of apoptotic morphological changes in human PC3 cells assessed as cell size condensation at cytotoxic IC50 level incubated for 12 hrs by scanning electron microscopy; format: functional, cell-based; summary of the method: as §2
PC-3 [9] = assay: Induction of apoptotic morphological changes in human PC3 cells assessed as cell surface smoothening at cytotoxic IC50 level incubated for 12 hrs by scanning electron microscopy; format: functional, cell-based; summary of the method: as §2
PC-3 [10] = assay: Reduction in mitochondrial membrane potential in human PC3 cells incubated for 12 hrs by rhodamine-123 dye based spectrofluorimetry; format: functional, cell-based
Summary of the method: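 PC-3 cells (1 × 10⁶) in 24-well plates incubated with or without test compound at 1, 5 and 10 µM for 12 h at 37 °C, 5% CO₂, washed with PBS, then loaded with rhodamine-123 1 h in serum-free medium. Fluorescence read in a plate reader at excitation 480 nm / emission 530 nm; shown with SD.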

PC-3 [11] = assay: Induction of intracellular ROS generation in human PC3 cells incubated for 12 hrs by DCFH-DA dye based spectrofluorimetry; format: functional, cell-based
Summary of the method: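 PC-3 cells plated at 1 × 10⁶ cells/dish in 24-well plates, adhered 6 h, then grown with or without test compound at 5, 10 and 15 µM for 12 h; DCFH-DA added 30 min before end. Trypsinized plus floating cells collected, 1 × 10⁶ cells pelleted, resuspended in ice-cold PBS (1.0 ml) and intracellular peroxides measured by spectrofluorimetry.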

PC-3 [12] = assay: Induction of apoptosis in human PC3 cells at 2 uM incubated for 12 hrs by DAPI staining based confocal laser microscopy; format: functional, cell-based
Summary of the method: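 PC-3 human prostate cancer cells (1 × 10⁶ in 1 ml medium) grown to confluence for 24 h at 37 °C, 5% CO₂, then exposed 12 h. Medium replaced with serum-free medium and cells stained with DAPI for 1 h at 37 °C. Nuclear and cell morphology imaged by laser scanning confocal fluorescence microscopy against untreated control cells.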

Row | Compound | IC50 (MCF7) [µM] | IC50 [1] [µM] | IC50 [2] [µM] | IC50 (HeLa) [µM] | IC50 [3] [µM] | other results
1 | C=CCOc1cc(Br)ccc1C(=O)c1cccnc1 | > 100 | 98 | > 100 | > 100 | > 100 | 
2 | C=CCOc1c(Cl)cccc1C(=O)c1cccnc1 | > 100 | 94 | > 100 | 100 | 92 | 
3 | C=CCOc1ccccc1C(=O)c1cccnc1 | > 100 | 44 | 55 | > 100 | > 100 | 
4 | C=CCOc1ccc(Br)cc1C(=O)c1cccnc1 | 92 | 88 | 59 | 96 | 78 | 
5 | O=c1[nH]cc(F)c(=O)[nH]1 [FLUOROURACIL] |  | 1.3 |  |  | 0.5 | 
6 | C=CCOc1ccc(Cl)cc1C(=O)c1cccnc1 | 54 | 91 | > 100 | 75 | > 100 | 
7 | O=C(c1cccnc1)c1ccccc1O | 24.6 | 33.7 | 33.4 | 33 | 31 | 
8 | O=C(c1cccnc1)c1cccc(Cl)c1O | 26.7 | 26 | 31.5 | 21 | 28 | 
9 | CC(=O)O[C@H]1C(=O)[C@@]2(C)[C@H]([C@H](OC(=O)c3ccccc3)[C@]3(O)C[C@H](OC(=O)[C@H](O)[C@@H](NC(=O)c4ccccc4)c4ccccc4)C(C)=C1C3(C)C)[C@]1(OC(C)=O)CO[C@@H]1C[C@@H]2O [PACLITAXEL] | 0.2 |  |  |  |  | 
10 | O=C(c1cccnc1)c1ccc(Br)cc1O | > 100 | 89 | 88.6 | 37 | 85 | 
11 | O=C(c1cccnc1)c1cc(F)ccc1O | 27.8 | 6.21 | 11.8 | 27 | 12 | 
12 | Cc1ccc(O)c(C(=O)c2cccnc2)c1 | 8.04 | 5.54 | 10 | 26 | 11 | Activity (PC-3 [4]): Active; Activity (PC-3 [5]): Active; Activity (PC-3 [6]): Active; Activity (PC-3 [7]): Active; Activity (PC-3 [8]): Active; Activity (PC-3 [9]): Active; Activity (PC-3 [10]): Dose-dependent effect; Activity (PC-3 [11]): Dose-dependent effect
13 | C=CCOc1c(Cl)cc(Cl)cc1C(=O)c1cccnc1 | 85 | 52 | 96 | 34 | > 100 | 
14 | O=C(c1cccnc1)c1cc(Br)ccc1O | 53.5 | 23.4 | 60.2 | 29 | 29 | 
15 | CO[C@@]12[C@H](COC(N)=O)C3=C(C(=O)C(C)=C(N)C3=O)N1C[C@@H]1N[C@@H]12 [MITOMYCIN] |  |  | 1.5 |  |  | 
16 | CC[C@@]1(O)C(=O)OCc2c1cc1n(c2=O)Cc2cc3ccccc3nc2-1 |  |  |  |  |  | Activity (PC-3 [12]): Active
17 | O=C(c1cccnc1)c1cc(Cl)cc(Cl)c1O | 29.6 | 28.8 | 28.7 | > 100 | 27 | 
18 | C=CCOc1ccc(C)cc1C(=O)c1cccnc1 | 84 | 87 | 98 | 94 | 72 | 
19 | O=C(c1cccnc1)c1cc(Cl)ccc1O | 29 | 19.5 | 24.8 | 24 | 27 | 
20 | C=CCOc1ccc(F)cc1C(=O)c1cccnc1 | > 100 | 91 | > 100 | 93 | > 100 | 
